Screens (PubChem)
PAD4 FP inh: inhibitors of human PAD4; recombinant PAD4, RCA probe fluorescence polarization; inhibition, % at 6.36 µM; 0.41% of 330,000 active;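 active = percent inhibition above a cutoff equal to the mean of all tested compounds plus 3 SD, cut at about 15% in these data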;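 also: 0% = PAD4 with RCA probe and DMSO and 100% = probe without PAD4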
Target sequence (Q9UM07 whole entry, looked up): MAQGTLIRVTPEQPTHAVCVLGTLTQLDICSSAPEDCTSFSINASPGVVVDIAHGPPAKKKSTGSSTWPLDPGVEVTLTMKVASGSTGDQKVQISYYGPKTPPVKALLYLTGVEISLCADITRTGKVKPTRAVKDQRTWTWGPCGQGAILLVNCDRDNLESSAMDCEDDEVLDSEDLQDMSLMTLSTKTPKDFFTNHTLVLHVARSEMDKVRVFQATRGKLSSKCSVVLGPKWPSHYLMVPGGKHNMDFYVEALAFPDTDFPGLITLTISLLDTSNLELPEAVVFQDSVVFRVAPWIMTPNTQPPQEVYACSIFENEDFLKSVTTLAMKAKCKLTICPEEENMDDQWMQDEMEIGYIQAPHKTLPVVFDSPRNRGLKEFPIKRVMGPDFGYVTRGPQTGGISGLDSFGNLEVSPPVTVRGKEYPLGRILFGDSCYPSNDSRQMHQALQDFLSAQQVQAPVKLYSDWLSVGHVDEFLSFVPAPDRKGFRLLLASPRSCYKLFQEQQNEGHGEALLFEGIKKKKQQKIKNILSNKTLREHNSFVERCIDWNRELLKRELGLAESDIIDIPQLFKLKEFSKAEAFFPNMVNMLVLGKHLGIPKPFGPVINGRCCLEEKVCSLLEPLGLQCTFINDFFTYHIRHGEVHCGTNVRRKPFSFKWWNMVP
PME-1 primary: blocks human protein phosphatase methylesterase 1 | Q9Y570 | recombinant PME-1, FP-Rh probe fluorescence polarization | inhibition, % at 5.9 µM | 0.53% of 320,000 active;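 active = inhibition above the campaign mean of all compounds plus 3 SD, cut at about 26% in these data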;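 also: competitive labeling of PME-1 active site by serine hydrolase directed probe; 0% = PME-1 with DMSO and 100% = wells lacking PME-1 enzyme; inhibitors block probe labeling so polarization falls and inhibition rises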
LYPLA2 counter: LYPLA2 (human) inhibition in PME1 counter-screen | recombinant LYPLA2, FP-Rh probe fluorescence polarization | inhibition, % at 5.9 µM | O95372 | 0.38% of 320,000 active;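 active = inhibition above the screen-wide mean plus 3 SD, limit set per campaign, cut at about 26% in these data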;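 also: 0% = LYPLA2 with DMSO and 100% = wells lacking LYPLA2 enzyme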
RBBP9 inhibitor: blocks human serine hydrolase RBBP9 | O75884 | recombinant RBBP9, FP-Rh probe fluorescence polarization | inhibition, % at 7.94 µM | 0.2% of 220,000 active | AID 1515;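 active = inhibition above the campaign mean of all tested compounds plus 3 SD, cut at about 14% in these data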;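 also: plate controls were DMSO wells with RBBP9 for no effect and wells lacking RBBP9 protein for full effect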
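Material: RBBP9 protein. Amount: RBBP9 at 2.5 µM in dispensed solution, before mixing. Schedule: 30 min then 45 min, 25 °C. Medium: Tris buffer pH 8.0, NaCl, Pluronic. Measured by: fluorescence polarization. Measure: percent inhibition from mP, scaled between DMSO and no-protein wells. Replication: one well per compound.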
Fam108B counter: Fam108B inhibition, counter-screen for RBBP9 inhibitors. 0.33% of 300,000 active. inhibition, % at 9.51 µM. recombinant Fam108B, FP-Rh probe fluorescence polarization;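 active = inhibition above the screen mean inhibition plus 3 SD, computed separately per campaign, cut at about 18% in these data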;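 also: inhibitors lower polarization as less probe binds the enzyme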
LYPLA1 inh: LYPLA1 (human) inhibition in PME1 counter-screen; 0.16% of 320,000 active; AID 2174; recombinant LYPLA1, FP-Rh probe fluorescence polarization; inhibition, % at 5.9 µM; O75608;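 active = inhibition above the mean of all tested compounds plus 3 SD, set per campaign, cut at about 14% in these data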;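 also: inhibitors block serine hydrolase probe labeling of LYPLA1 so polarization falls; 0% = enzyme with DMSO and 100% = wells lacking LYPLA1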
Fam108b confirm: confirmation of mouse Fam108b serine hydrolase inhibitors; AID 1978; shares compounds with Fam108B counter; inhibition, % at 9.51 µM; recombinant Fam108b, FP-Rh probe fluorescence polarization; 44% of 930 active;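 active = inhibition above a limit from the primary screen, the mean over all compounds plus 3 SD, cut at about 19% in these data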;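 also: 0% = median of active Fam108b wells and 100% = catalytically dead S170A mutant; inhibitors free the probe so polarization falls as inhibition rises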
LYPLA1 conf: counter-screen for PME1 inhibitors: confirmation of human LYPLA1 inhibitors; shares compounds with LYPLA1 inh; recombinant LYPLA1, FP-Rh probe fluorescence polarization; inhibition, % at 5.9 µM; 69% of 480 active; AID 2233;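 active = mean inhibition across replicates above the hit cutoff set in the primary screen, cut at about 15% in these data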;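 also: loss of FP-Rh probe labeling of LYPLA1 seen as lower polarization; 0% = LYPLA1 with DMSO and 100% = wells lacking LYPLA1 enzyme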
LYPLA2 confirm: counter-screen for PME1 inhibitors: confirmation of human LYPLA2 inhibitors; shares compounds with LYPLA2 counter; recombinant LYPLA2, FP-Rh probe fluorescence polarization; inhibition, % at 5.9 µM; 72% of 1,100 active; AID 2232;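 active = mean inhibition across replicates above the hit cutoff set in the primary screen, cut at about 26% in these data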;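 also: blocked labeling of the enzyme by serine hydrolase FP-Rh probe lowers polarization; 0% = enzyme with DMSO and 100% = wells lacking LYPLA2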
PAD4 FP conf: PAD4 (human) inhibition, confirmed | shares compounds with PAD4 FP inh | recombinant PAD4, RCA probe fluorescence polarization | inhibition, % at 6.36 µM | 28% of 1,200 active;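 active = mean inhibition across replicates above the hit cutoff set by the earlier primary screen, cut at about 15% in these data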;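 also: inhibitors block active-site labeling by the probe so polarization falls; 0% = PAD4 with probe and DMSO and 100% = probe without PAD4 enzyme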
Numbers without * were called inactive; · = no result given. In the library only some 1.3% were active in any assay of this set; here they are far more common.

SMILES	PAD4 FP inh	PME-1 primary	LYPLA2 counter	RBBP9 inhibitor	Fam108B counter	LYPLA1 inh	PAD4 FP conf	others
N/C(=N\N=C\c1ccc(O)cc1O)N[N+](=O)[O-]	-0.6	3.1	-1.4	-4.2	2.0	0.2	·
CCCCCn1c(N)c(C(=O)NCCN2CCOCC2)c2nc3ccccc3nc21	-3.0	10.3	-5.6	-5.5	8.1	1.5	·
CC(C)[C@H]1C(=O)N2CCC[C@H]2[C@]2(O)O[C@](NC(=O)[C@@H]3C=C4c5cccc6[nH]cc(c56)C[C@H]4N(C)C3)(C(C)C)C(=O)N12	28.9*	9.3	5.7	-6.7	16.6	1.7	2.0
NP(=O)(OCCCCc1ccccc1)Oc1ccccc1Cl (stereo not drawn)	6.2	41.4*	25.1	·	-3.1	19.2*	·	LYPLA1 conf=9.0
CC(C)C[C@H]1C(=O)N2CCCC2[C@]2(O)O[C@](NC(=O)[C@@H]3C=C4c5cccc6[nH]cc(c56)CC4N(C)C3)(C(C)C)C(=O)N12 (stereo partly drawn)	18.4*	11.6	4.4	-4.5	18.7*	0.5	·	Fam108b confirm=17.3
CCCCn1c(N)c(C(=O)OCCOC)c2nc3ccccc3nc21	-5.0	7.7	0.2	-9.4	-0.7	1.7	·
CP(=O)(Nc1ccccc1)C(Cl)(Cl)Cl (stereo not drawn)	-2.3	4.6	8.9	-9.1	4.3	5.2	·
NC1=NC(=O)C(c2ccccc2)O1 (stereo not drawn)	·	·	·	-4.9	·	·	·
CN(C)[C@@H]1C(=O)C(C(N)=O)=C(O)[C@@]2(O)C(=O)C3=C(O)c4c(O)cccc4[C@@](C)(O)C3C[C@@H]12 (stereo partly drawn)	-1.8	-3.7	6.0	·	4.8	0.1	·
CC(=O)c1ccc2c(c1)C1C(Cl)C(Sc3ccccc3[N+](=O)[O-])CC1C(C(=O)O)N2 (stereo not drawn)	-2.6	30.8*	13.5	11.1	56.2*	1.3	·	Fam108b confirm=5.3
COC(=O)C1=C(c2ccccc2OCc2ccccc2)C[C@@H]2CC[C@H]1N2C(=O)NCc1ccc([N+](=O)[O-])cc1	-2.7	-1.9	-2.4	·	·	-3.8	·
CCCCn1c(NS(=O)(=O)c2ccc(C)cc2)c(C(=O)OCC)c2nc3ccccc3nc21	66.2*	5.4	8.8	-0.8	2.6	3.4	-2.6
COc1ccccc1CCNCc1cccc(C(F)(F)F)c1	1.8	3.3	0.0	·	3.6	-0.5	·
COc1ccc(CC2c3cc(OC)c(OC)cc3CCN2C)cc1O (stereo not drawn)	0.8	-0.8	-0.7	-0.1	-2.3	-0.1	·
COc1cc2c(cc1OC)-c1c3c(cc4c1[C@@H](C2)N(C)CC4)OCO3	56.9*	0.0	-0.8	-3.8	3.4	0.4	-9.0
CC1CCCC(NC(=O)COC(=O)c2cn(C)c3ccccc23)C1C (stereo not drawn)	-1.2	4.1	1.4	·	·	-0.1	·
COC(=O)C1=C(c2ccc(OC(F)(F)F)cc2)C[C@@H]2CC[C@H]1N2C(=O)NC1CCCCC1	-0.2	-6.9	-3.6	·	·	-1.1	·
Cc1ccc(Cn2nnnc2CN2CCC(n3nnc4cc(C(F)(F)F)ccc43)CC2)cc1	1.0	-1.4	15.2	-2.0	2.7	-1.4	·
O=C(c1ccc2nc(-c3ccco3)c(-c3ccco3)nc2c1)N1CCC2(CC1)OCCO2	38.1*	-6.3	2.5	·	23.4*	-4.7	-4.6	Fam108b confirm=8.6
CCC1=Nc2cc(C(=O)N3CCC4(CC3)OCCO4)ccc2Sc2ccc(Br)cc21	1.7	-6.9	-9.3	·	2.0	-5.9	·
CCS(=O)(=O)NCc1nnc2n1-c1ccc(Br)cc1C(c1ccccc1Cl)=NC2	-0.9	-0.1	1.1	·	2.3	-1.6	·
C[CH2][Hg][S]c1ccccc1C(=O)O	37.7*	-9.7	3.9	·	-4.3	1.3	50.1*
CCN(CC)C(=O)c1ccc(NC(=O)COc2ccc(-c3nn(C)c(=O)c4ccccc34)cc2)cc1	-6.8	-0.4	31.7*	·	3.0	12.5	·	LYPLA2 confirm=31.4*
C=CCn1c(O)c(C(C)=Nc2ccc(N(CC)CC)cc2)c(=O)[nH]c1=O	18.8*	2.9	2.4	1.7	0.5	0.3	-6.9
O=c1[nH]c2ccccc2n1CCCN1CCC(n2c(=O)[nH]c3cc(Cl)ccc32)CC1	5.8	-1.1	3.8	3.1	18.5*	0.2	·	Fam108b confirm=-3.9
SMILES	PAD4 FP inh	PME-1 primary	LYPLA2 counter	RBBP9 inhibitor	Fam108B counter	LYPLA1 inh	PAD4 FP conf	others
CCCCCn1c(N)c(C(=O)NCc2cccs2)c2nc3ccccc3nc21	65.0*	9.6	8.0	-2.1	4.9	-2.1	-12.3
CC(C)(C)C(=O)NC1CCSC1=O (stereo not drawn)	-0.7	-1.7	-2.0	0.6	2.9	0.7	·
COc1ccc(CCNCC2CCCO2)cc1 (stereo not drawn)	-3.6	0.7	-0.1	·	1.5	0.9	·
Cc1ccc(Cn2nnnc2CN2CCC(n3nnc4cc(C)ccc43)CC2)cc1	-4.0	-7.1	26.6*	-1.5	-2.0	-0.7	·	LYPLA2 confirm=24.1
c1ccc(C2NCCc3[nH]cnc32)cc1 (stereo not drawn)	-0.9	0.6	-1.1	-5.7	5.5	-3.7	·
OC(CN1CCC(c2c[nH]c3ccccc23)CC1)C(F)(F)F (stereo not drawn)	2.1	1.1	3.3	·	1.1	3.3	·
CCN(CC)c1ccc(N=Cc2c(O)n(-c3ccccc3)c(=O)[nH]c2=O)cc1	18.2*	-0.3	0.7	4.8	-0.2	1.4	4.3
COc1ccc(C(=O)N2CCC3(CC2)OCCO3)cc1	1.3	4.0	-3.4	·	1.5	-1.3	·
CCOc1ccccc1-n1c(O)c(C=Nc2ccc(N(CC)CC)cc2)c(=O)[nH]c1=O	37.6*	4.7	-1.0	-7.2	-0.5	-0.9	3.0
COc1ccc(N2C(=O)CC(N3CCC(n4c(=O)[nH]c5ccccc54)CC3)C2=O)cc1 (stereo not drawn)	7.5	-1.3	7.1	2.7	4.5	0.1	·
CCCCn1c(N)c(C(=O)OCC2CCCO2)c2nc3ccccc3nc21 (stereo not drawn)	69.4*	4.5	-4.0	-10.7	10.0	-1.9	-10.3
CCc1c(-c2ccccc2)nc2ccccc2c1C(=O)N1CCC2(CC1)OCCO2	-1.0	-7.2	1.2	·	3.4	-1.3	·
CC(C)CCn1c(N)c(C(=O)OCC2CCCO2)c2nc3ccccc3nc21 (stereo not drawn)	72.3*	5.7	5.2	-2.0	2.5	1.1	-21.2
C[n+]1c(-c2ccccc2)sc2ccccc21	14.8*	3.2	1.8	·	-0.5	2.8	6.2
Oc1c(Cl)c(Cl)c(Cl)c(Cl)c1Cl	0.4	18.7	28.1*	·	-3.3	9.2	·	LYPLA2 confirm=34.3*
CC(=NCCc1c[nH]c2ccccc12)c1c(O)n(Cc2ccccc2)c(=O)[nH]c1=O	1.3	5.1	30.8*	-4.2	-1.9	-2.2	·	LYPLA2 confirm=27.4*
Nc1c(C(=O)NCCCc2ccccc2)c2nc3ccccc3nc2n1Cc1cccs1	-13.2	1.7	-0.1	-3.8	33.8*	-1.8	·	Fam108b confirm=20.5*
